Measurements as given in paper PMC5743405 (International Journal of Oncology, 2017).
“Also recorded” adds a separate entry of the source.

Columns and labels:
CHRM2 = test: PathHunter β-arrestin; assay type: cell-based; conditions: 6 μM
Procedure, shortened: (§1)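 Engineered cells express the receptor fused to one β-galactosidase fragment (ED) and β-arrestin fused to the complementing fragment (EA). Receptor activation recruits β-arrestin, which restores enzyme activity, and this is read by chemiluminescence (RLU). Agonist % activity is 100% × (test − vehicle)/(maximal control ligand − vehicle). Antagonist mode is challenged with an EC80 control agonist, and % inhibition is 100% × (1 − (test − vehicle)/(EC80 − vehicle)). Hits require >30% activity or >35% inhibition, plus a 3×SD RLU margin.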

MTNR1A = test: PathHunter β-arrestin; assay type: cell-based; conditions: 6 μM
Procedure, shortened: (§2)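 Vendor-run (DiscoveRx) PathHunter enzyme fragment complementation. β-Arrestin carries the EA fragment and the receptor carries ED; recruitment restores β-gal activity, read by chemiluminescence (RLU). Agonist % activity = vehicle-subtracted RLU relative to max control ligand (gpcrMAX) or to vehicle (orphanMAX). Antagonist % inhibition = 100% × (1 − vehicle-subtracted sample RLU / vehicle-subtracted EC80 agonist control RLU).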

PTGIR = test: PathHunter β-arrestin; assay type: cell-based; conditions: 6 μM
Procedure, shortened: (§3)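 β-Arrestin recruitment to GPCR read by β-galactosidase fragment complementation and chemiluminescence. Agonist: % = 100 × (test − vehicle)/(max control ligand − vehicle), hit at >30% and RLU > baseline + 3 SD. Antagonist, against EC80 agonist: % inhibition = 100 × (1 − (test − vehicle)/(EC80 − vehicle)), hit at >35% and RLU < EC80 − 3 SD.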

TLR1 = test: western blot, JJ012 cells; assay type: cell-based, human; conditions: vs untreated control, overnight incubation
Procedure, shortened: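 JJ012 cells seeded at 1×10^6 cells/ml in 6-well clusters and incubated overnight at 37°C, 5% CO2 with or without test compound. Lysed with protease inhibitor (1:100) and centrifuged at 15,000 × g, 4°C. Protein loaded at 20 μg/lane with reducing agent, run on polyacrylamide gel, transferred to PVDF, probed with rabbit anti-TLR primaries and HRP-linked secondaries.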

CALCRL-RAMP2 = test: PathHunter β-arrestin; assay type: cell-based; conditions: 6 μM
Procedure, shortened: (§4)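 β-Arrestin recruitment assay: the enzyme acceptor is fused to β-arrestin and the ED fragment to the GPCR. Recruitment restores β-galactosidase, read by chemiluminescence. % activity = 100% × (test − vehicle)/(max control ligand − vehicle). % inhibition = 100% × (1 − (test − vehicle)/(EC80 control − vehicle)). An agonist hit needs >30% activity and RLU > baseline + 3×SD. An antagonist hit needs >35% inhibition and RLU < EC80 RLU − 3×SD.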

PROKR2 = test: PathHunter β-arrestin; assay type: cell-based; conditions: antagonist mode, 6 μM
GPR1 = test: PathHunter β-arrestin; assay type: cell-based; conditions: antagonist mode, 6 μM
Procedure, shortened: as §2

HTR1E = test: PathHunter β-arrestin; assay type: cell-based; conditions: 6 μM
Procedure, shortened: as §2

TLR6 = test: immunocytochemistry, colocalization with TLR6, JJ012 cells; assay type: cell-based, human; conditions: TLR6 yellow (DyLight 550), PRP-1 green (Alexa Fluor 488)
CCR5 = test: PathHunter β-arrestin; assay type: cell-based; conditions: antagonist mode, 6 μM
Procedure, shortened: as §1

SSTR3 = test: PathHunter β-arrestin; assay type: cell-based; conditions: 6 μM
Procedure, shortened: as §3

MRGPRX1 = test: PathHunter β-arrestin; assay type: cell-based; conditions: 6 μM
Procedure, shortened: as §2

DRD2S = test: PathHunter β-arrestin; assay type: cell-based; conditions: antagonist mode, 6 μM
Procedure, shortened: as §1

HTR2A = test: PathHunter β-arrestin; assay type: cell-based; conditions: 6 μM
Procedure, shortened: as §2

c-Myc = test: RT2 qPCR primer assay, JJ012 cells; assay type: cell-based, human
Procedure, shortened: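 RNA extracted from treated and control JJ012 cells, checked by spectrophotometry and reverse transcribed. SYBR Green qPCR with custom primer assays on three samples in technical triplicates. Ct normalized to the average of GAPDH and ACTB. Fold change vs control by 2^−ΔΔCt, shown as a heat map of average Ct.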

BRS3 = test: PathHunter β-arrestin; assay type: cell-based; conditions: antagonist mode, 6 μM
Procedure, shortened: as §4

PTHR2 = test: PathHunter β-arrestin; assay type: cell-based; conditions: antagonist mode, 6 μM
HRH2 = test: PathHunter β-arrestin; assay type: cell-based; conditions: 6 μM
Procedure, shortened: as §2

CXCR3 = test: PathHunter β-arrestin; assay type: cell-based; conditions: 6 μM
Procedure, shortened: as §1

OPRM1 = test: PathHunter β-arrestin; assay type: cell-based; conditions: 6 μM
Procedure, shortened: as §3

CNR2 = test: PathHunter β-arrestin; assay type: cell-based; conditions: 6 μM
Procedure, shortened: as §1

orphan receptors = test: orphanMAX β-arrestin panel, agonist mode; assay type: cell-based; conditions: summary of Table III
OXER1 = test: PathHunter β-arrestin; assay type: cell-based; conditions: agonist mode, 6 μM
CALCRL-RAMP3 = test: PathHunter β-arrestin; assay type: cell-based; conditions: antagonist mode, 6 μM
Procedure, shortened: as §4

[1] = test system: JJ012 chondrosarcoma cells; test: immunocytochemistry, PRP-1 localization; assay type: cell-based, human; conditions: PRP-1 antibody, Zenon Alexa Fluor 488; DAPI nuclear stain
C3AR1 = test: PathHunter β-arrestin; assay type: cell-based; conditions: antagonist mode, 6 μM
Procedure, shortened: as §4

GLP1R = test: PathHunter β-arrestin; assay type: cell-based; conditions: antagonist mode, 6 μM
Procedure, shortened: as §2

CCR1 = test: PathHunter β-arrestin; assay type: cell-based; conditions: antagonist mode, 6 μM
Procedure, shortened: as §4

NTSR1 = test: PathHunter β-arrestin; assay type: cell-based; conditions: antagonist mode, 6 μM
Procedure, shortened: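 GPCR-ED fusion and β-arrestin-EA fusion; arrestin recruitment restores β-galactosidase, read by chemiluminescence. Antagonist mode uses EC80 agonist challenge. % inhibition = 100 × (1 − (test − vehicle RLU)/(EC80 control − vehicle RLU)). Hit requires >35% inhibition and mean RLU below EC80 RLU − 3 × EC80 SD.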

With Proline rich polypeptide 1 [PRP-1] the “% Activity” value (CHRM2; agonist mode) was 1%, the “% Inhibition” value (CHRM2; antagonist mode) was −6% and the “% Activity” value (MTNR1A; agonist mode) was 2%. For the same substance, the “% Inhibition” value (MTNR1A; antagonist mode) was −9%, the “% Activity” value (PTGIR; agonist mode) was 1% and the “% Inhibition” value (PTGIR; antagonist mode) was −2%. The protein expression (TLR1) was “strong upregulation; also recorded: upregulated protein expression of TLR1 and TLR2 in dose-dependent manner”, the “% Activity” value (CALCRL-RAMP2; agonist mode) was 1% and the “% Inhibition” value (CALCRL-RAMP2; antagonist mode) was −1%. The “% Inhibition” value (PROKR2) was 8%, the “% Inhibition” value (GPR1) was −5% and the “% Activity” value (HTR1E; agonist mode) was 3%. The “% Inhibition” value (HTR1E; antagonist mode) was 5%, the “colocalization with TLR6” value (TLR6) was “nuclear and cytoplasmic colocalization with PRP-1 is demonstrated” and the “% Inhibition” value (CCR5) was −2%. The “% Activity” value (SSTR3; agonist mode) was 1%, the “% Inhibition” value (SSTR3; antagonist mode) was −5% and the “% Activity” value (MRGPRX1; agonist mode) was 1%. For the same substance, the “% Inhibition” value (MRGPRX1; antagonist mode) was −2%, the “% Inhibition” value (DRD2S) was 6% and the “% Activity” value (HTR2A; agonist mode) was 1%. The “% Inhibition” value (HTR2A; antagonist mode) was −5%, the gene expression (c-Myc; 10 μg/ml PRP-1, heat map, technical triplicates) was “went down drastically” and the “c-Myc gene expression, dose response” value (c-Myc; qRT-PCR, 1 and 10 μg/ml) was “downregulation of its gene expression in dose-response manner”. For the same substance, the “% Inhibition” value (BRS3) was 4%, the “% Inhibition” value (PTHR2) was −1% and the “% Activity” value (HRH2; agonist mode) was 1%. For the same substance, the “% Inhibition” value (HRH2; antagonist mode) was 1%, the “% Activity” value (CXCR3; agonist mode) was 1% and the “% Inhibition” value (CXCR3; antagonist mode) was −1%. For the same substance, the “% Activity” value (OPRM1; agonist mode) was 1%, the “% Inhibition” value (OPRM1; antagonist mode) was −2% and the “% Activity” value (CNR2; agonist mode) was −2%. For the same substance, the “% Inhibition” value (CNR2; antagonist mode) was 5%, the orphan receptor agonism (orphan receptors) was “neither that this peptide was agonist for orphan receptors” and the “% Activity” value (OXER1) was −2%. The “% Inhibition” value (CALCRL-RAMP3) was 1%, the localization [1] was “manifested its presence in the nucleus” and the “% Inhibition” value (C3AR1) was −2%. The “% Inhibition” value (GLP1R) was −9%, the “% Inhibition” value (CCR1) was −3% and the “% Inhibition” value (NTSR1) was −1%.
